Reference: ChEMBL document CHEMBL2311257, “Synthesis and antioxidant activity of thymol and carvacrol based Schiff bases” (Bioorg Med Chem Lett, 2013)
In brackets after ≈: the same amount, converted by molar mass.

Tests used:
Assay type in all cases: functional
[1] = tested on: Radical scavenging activity; test: Antioxidant activity assessed as DPPH radical scavenging activity in ethanol solution
In short: (§1)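 Compound dissolved in ethanol, then ethanolic DPPH added. Incubated 30 min in the dark. DPPH decrease read as absorbance at 517 nm against an ethanol blank, with ascorbic acid as reference. % activity = [(A0 − Ai)/A0] × 100, where A0 is absorbance without compound and Ai with compound. IC50 taken from activity across concentrations.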

[2] = tested on: Radical scavenging activity; test: Antioxidant activity assessed as DPPH radical scavenging activity in ethanol solution at 100 ug/mL; in short: as §1
[3] = tested on: Radical scavenging activity; test: Antioxidant activity assessed as DPPH radical scavenging activity in ethanol solution at 50 ug/mL; in short: as §1
[4] = tested on: Radical scavenging activity; test: Antioxidant activity assessed as DPPH radical scavenging activity in ethanol solution at 10 ug/mL; in short: as §1
[5] = tested on: Radical scavenging activity; test: Antioxidant activity assessed as DPPH radical scavenging activity in ethanol solution at 25 ug/mL; in short: as §1
[6] = tested on: Radical scavenging activity; test: Antioxidant activity assessed as DPPH radical scavenging activity in ethanol solution at 5 ug/mL; in short: as §1

SMILES	IC50 [1]	Activity [2]	Activity [3]	Activity [4]	Activity [5]	Activity [6]
Cc1cc(/N=C/c2ccccn2)c(C(C)C)cc1O	24.4 µg/mL (≈ 95.9 µM)	78.1%	75.5%	41.2%	65.2%	23.4%
Cc1cc(O)c(C(C)C)cc1/N=C/c1ccc(C(C)(C)C)cc1	18.37 µg/mL (≈ 59.4 µM)	83.8%	73.5%	51.6%	66.2%	23.6%
Cc1cc(O)c(C(C)C)cc1/N=C/c1ccc(C(C)C)cc1	18.66 µg/mL (≈ 63.2 µM)	82.6%	70.5%	50.8%	67.5%	24.5%
Cc1cc(O)c(C(C)(C)C)cc1/N=C/c1ccc2c(c1)OCO2	13.64 µg/mL (≈ 43.8 µM)	89.3%	87.5%	49.8%	68.5%	25.1%
Cc1cc(/N=C/c2ccc(Cl)cc2)c(C(C)C)cc1O	24.29 µg/mL (≈ 84.4 µM)	75.6%	68%	47.3%	59.6%	27.8%
Cc1cc(O)c(C(C)C)cc1/N=C/c1ccc(F)cc1	25.59 µg/mL (≈ 94.3 µM)	79.2%	73.2%	44.1%	62.9%	21.7%
CCc1ccc(/C=N/c2cc(C(C)C)c(O)cc2C)cc1	21.62 µg/mL (≈ 76.8 µM)	77%	72.4%	43%	64.7%	28.8%
Cc1cc(O)c(C(C)(C)C)cc1/N=C/c1ccc([N+](=O)[O-])cc1	47.39 µg/mL (≈ 152 µM)	73%	62.4%	26%	45.3%	16.8%
Cc1cc(O)c(C(C)C)cc1/N=C/c1ccc(Cl)cc1	24.11 µg/mL (≈ 83.8 µM)	79.8%	74.1%	44.7%	63.8%	22.4%
Cc1cc(O)c(C(C)(C)C)cc1/N=C/c1ccc(Cl)cc1	22.2 µg/mL (≈ 73.6 µM)	79.8%	73.9%	42.6%	61.5%	29.7%
Cc1cc(/N=C/c2ccc(C(C)(C)C)cc2)c(C(C)C)cc1O	21.89 µg/mL (≈ 70.7 µM)	79.2%	70.2%	49.9%	62.1%	25%
Cc1cc(/N=C/c2ccc(Br)cc2)c(C(C)C)cc1O	23.77 µg/mL (≈ 71.5 µM)	79.9%	64.5%	45.4%	63.1%	28.8%
Cc1ccc(C(C)C)c(O)c1 [THYMOL]	167.57 µg/mL (≈ 1120 µM)	29.5%	21.3%	5.49%	14.7%	3.07%
Cc1cc(O)c(C(C)(C)C)cc1/N=C/c1cccnc1	34.03 µg/mL (≈ 127 µM)	78.3%	70.3%	37.6%	54.5%	20.1%
Cc1cc(O)c(C(C)(C)C)cc1/N=C/c1ccccn1	22.27 µg/mL (≈ 83 µM)	91.7%	80.7%	44.7%	61%	22.4%
Cc1cc(O)c(C(C)(C)C)cc1/N=C/c1ccc(F)cc1	26.96 µg/mL (≈ 94.5 µM)	75.3%	72%	41.8%	57%	28.5%
Cc1cc(O)c(C(C)C)cc1/N=C/c1ccc(Br)cc1	22.05 µg/mL (≈ 66.4 µM)	80.9%	72.5%	46.9%	60%	27.7%

SMILES	IC50 [1]	Activity [2]	Activity [3]	Activity [4]	Activity [5]	Activity [6]
O=C1O[C@H]([C@@H](O)CO)C(O)=C1O [ASCORBIC ACID]	11.66 µg/mL (≈ 66.2 µM)	95.6%	94.4%	45%	85%	18.9%
Cc1cc(O)c(C(C)(C)C)cc1/N=C/c1ccccc1	18.6 µg/mL (≈ 69.6 µM)	87%	75.7%	49.6%	61.1%	28%
Cc1cc(/N=C/c2ccc3c(c2)OCO3)c(C(C)C)cc1O	16.58 µg/mL (≈ 55.8 µM)	88.8%	77.5%	45.4%	68.6%	28.8%
Cc1ccc(/C=N/c2cc(C)c(O)cc2C(C)C)cc1	25.58 µg/mL (≈ 95.7 µM)	81.3%	73.4%	44.9%	60.7%	22.1%
Cc1cc(O)c(C(C)C)cc1/N=C/c1ccccc1	18.55 µg/mL (≈ 73.2 µM)	83.8%	77.9%	45.2%	60.6%	31.6%
Cc1ccc(C(C)(C)C)c(O)c1	173.95 µg/mL (≈ 1060 µM)	28.6%	19.6%	4.69%	11.3%	3.29%
Cc1cc(O)c(C(C)C)cc1/N=C/c1ccc([N+](=O)[O-])cc1	63.03 µg/mL (≈ 211 µM)	65.3%	50.9%	17.6%	36.2%	10.3%
Cc1cc(/N=C/c2ccc(C(C)C)cc2)c(C(C)C)cc1O	21.08 µg/mL (≈ 71.4 µM)	78%	72.4%	49.5%	61.7%	25.8%
Cc1cc(/N=C/c2ccc(F)cc2)c(C(C)C)cc1O	32.52 µg/mL (≈ 120 µM)	73.7%	66.3%	41.1%	58.8%	22.5%
Cc1cc(/N=C/c2ccccc2)c(C(C)C)cc1O	22.26 µg/mL (≈ 87.9 µM)	82.5%	75%	45.4%	63.1%	24.6%
Cc1cc(/N=C/c2cccnc2)c(C(C)C)cc1O	32.76 µg/mL (≈ 129 µM)	73.8%	71.1%	34.2%	61.9%	21.8%
Cc1ccc(C(C)C)cc1O [CARVACROL]	131.24 µg/mL (≈ 874 µM)	37.4%	27.4%	9.91%	18.4%	5.17%
Cc1ccc(/C=N/c2cc(C(C)C)c(O)cc2C)cc1	21.89 µg/mL (≈ 81.9 µM)	75.1%	71.4%	45%	64.7%	27.3%
Cc1cc(O)c(C(C)(C)C)cc1/N=C/c1ccc(C(C)C)cc1	19.42 µg/mL (≈ 62.8 µM)	86.4%	74%	45.9%	64%	28.7%
CCc1ccc(/C=N/c2cc(C(C)(C)C)c(O)cc2C)cc1	24.04 µg/mL (≈ 81.4 µM)	80.9%	72.4%	47.2%	56.3%	27.1%
CCCc1ccc(/C=N/c2cc(C(C)C)c(O)cc2C)cc1	20.16 µg/mL (≈ 68.2 µM)	72.5%	69.2%	50.7%	65.5%	25.1%
